# Ecoli tolC = E. coli tolC mutant growth inhibition; E. coli BW25113 tolC mutant growth, OD615; growth inhibition, % at 10 µM (by protocol); 65,000 compounds, 2.2% hits; AID 573;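 active means growth inhibition at or above a cutoff equal to the mean over every tested compound plus 3 SD, cut at about 60% in these data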;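 further: growth measured after 20 h incubation at 37 °C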
#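 Test system: tolC-deleted E. coli BW25113; medium: LB with kanamycin 50 µg/mL; compound: single-point testing at 10 µM; incubation: 20 h compound exposure of bacteria at 37 °C; signal: OD at 615 nm; evaluation: growth inhibition in percent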
# AP complement = alternative pathway complement inhibition, orthogonal assay; inhibition, % at 5 µM; AID 1235; 62,000 compounds, 0.08% hits; Human serum alternative complement pathway, LPS-coated ELISA, C3 deposition; tested in compound mixtures;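 active means inhibition above 30% in each of the two pooled mixtures holding the compound, so the lower value exceeds 30%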;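 further: 0% = serum in Mg-EGTA without compound and 100% = EDTA serum blank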
#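 Test system – human serum alternative complement pathway, C3 deposition on LPS-coated wells · Buffer or medium – diluted human serum in Mg2+-EGTA GVB++ · Compound dosing – 5 µM each compound, pools of ten, 50 µM per pool · Schedule – 1 h serum-compound exposure at 37 °C · Measured by – Anti-C3 ELISA, OD 450 nm · Read-out basis – percent inhibition of C3 deposition onto LPS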
# MMP13 inh = inhibitors of human MMP13; MMP-13 fTHP FRET cleavage, Mca fluorescence; inhibition, % at 4 µM; 65,000 compounds, 0.07% hits; AID 570;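 active means inhibition above the mean of compound-free control plate wells plus 3 SD, cut at about 14% in these data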;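 further: 0% = DMSO wells and 100% = wells with reference MMP-13 inhibitor after basal subtraction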
# Ecoli WT expand = growth inhibitors of E. coli BW25113 wild type. OD600 absorbance. growth inhibition, % at 100 µM. 98,000 compounds, 0.15% hits;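 active means growth inhibition above about 50% at one test dose, limit read from the data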;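 further: growth measured after 20 h incubation at 37 °C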
# HePTP inhibitor = human HePTP phosphatase inhibition. P35236. 110,000 compounds, 0.64% hits. inhibition, % at 20 µM. recombinant HePTP phosphatase activity, OD absorbance; in the data active means inhibition above about 50%;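 further: plate controls were vehicle for no effect and reference inhibitor for full effect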
# Target sequence (P35236 whole entry, looked up): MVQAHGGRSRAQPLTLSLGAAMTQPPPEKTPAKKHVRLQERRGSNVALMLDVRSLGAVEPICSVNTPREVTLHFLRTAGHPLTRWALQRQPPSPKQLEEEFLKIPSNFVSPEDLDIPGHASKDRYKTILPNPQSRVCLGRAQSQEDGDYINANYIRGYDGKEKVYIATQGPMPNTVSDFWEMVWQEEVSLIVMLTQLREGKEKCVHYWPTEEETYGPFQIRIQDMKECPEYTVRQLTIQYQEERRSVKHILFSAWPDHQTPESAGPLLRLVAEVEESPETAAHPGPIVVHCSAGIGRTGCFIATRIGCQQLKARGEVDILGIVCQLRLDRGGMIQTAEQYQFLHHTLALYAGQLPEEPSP
# Ec RNAP inh = Escherichia coli RNA polymerase inhibition; P0A8V2; E. coli RNA polymerase, fluorescence transcription assay; inhibition, %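 (tested at 10 µM)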; 62,000 compounds, 0.2% hits; AID 559; in the data active means inhibition above about 20%;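 further: 0% = enzyme without compound and 100% = no enzyme blank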
# * = called active by the depositor; . = not tested or not shown. Many of the other results were omitted from the sample, so hits are more common in it than they were.
SMILES,Ecoli tolC,AP complement,MMP13 inh,Ecoli WT expand,HePTP inhibitor,Ec RNAP inh
Cc1sc(NC(=O)/C=C\C(=O)O)nc1-c1ccccc1,.,.,.,.,103*,.
O=C1CCC(C(=O)OCC(=O)c2ccc([N+](=O)[O-])cc2)N1 (stereo unspecified),.,.,.,.,-3,.
Cc1ccc2c(c1)c1ncnc(N3CCOCC3)c1n2C,12,-3,-258,-2,4,-8
CCc1c(O)nc(SCC(=O)Nc2ccc(C)cc2)n(C2CCCCC2)c1=O,78*,13,5,1,10,.
CCOC(=O)N1CCN(S(=O)(=O)c2ccc(OC)c(Cl)c2Cl)CC1,3,9,-2,-3,-5,-1
Cc1cc(=O)[nH]c(-n2nc(C)c(Oc3ccccc3O)c2C)n1,38,1,8,-15,-1,2
CCn1c(CNc2ccccc2Cl)nnc1SCC(=O)OC1CCCCC1,73*,-1,1,-2,-1,5
N#Cc1cccc(NC(=O)Nc2cccs2)c1,16,10,0,73*,4,7
COc1cc(-c2nc(Cc3ccccc3Cl)no2)cc(OC)c1OC,67*,17,-6,-1,1,1
OC(CNc1ccc(Br)cc1)COc1ccc(OCC(O)CNc2ccc(Br)cc2)cc1 (stereo unspecified),.,.,.,.,-2,.
Cc1cc(C)nc(NS(=O)(=O)c2ccc(NC(=O)c3ccc(S(=O)(=O)N4CCOCC4)cc3)cc2)n1,.,.,.,-8,11,.
COc1cc(-c2nnc(SCc3ccccc3Cl)o2)cc(OC)c1OC,77*,9,-7,-1,2,5
NC(=O)CCCN1C(=O)/C(=C/c2ccccc2)SC1=S,.,.,.,.,9,.
CCOC(=O)c1ccccc1NC(=O)c1ccc(F)cc1,.,.,.,2,.,.
COc1cc(/C=N/NC(=S)Cc2ccccc2)cc(OC)c1OC,.,.,.,.,104*,.
O=C(/C=C/c1ccc(-c2cc(Cl)ccc2Cl)o1)c1ccco1,.,.,.,.,60*,.
CCc1ccc2[nH]c(=O)c(CN(Cc3nnnn3C3CCCC3)C3CCCCC3)cc2c1,48,8,-11,-7,3,5
COc1cc(/C=c2\sc3nc4ccccc4n3c2=O)cc(I)c1OCC(=O)O,.,.,.,.,75*,.
CCc1nc2ccccc2c(NC(=O)CNC(C)(C)CC(C)(C)C)c1C,.,.,.,.,-10,.
Cc1ccc(N=Cc2ccc(OC3CSC3)cc2)cc1C,.,.,.,.,-2,.
O=C1CC(c2ccc([N+](=O)[O-])cc2)=NN1,.,.,.,.,-11,.
N#Cc1nc(COc2ccccc2)oc1N1CCN(Cc2ccccc2)CC1,67*,-8,2,-16,8,-3
COc1ccc(C2C(C(C)=O)=C(C)N=c3s/c(=C\c4cc(C)n(C)c4C)c(=O)n32)c(OC)c1 (stereo unspecified),13,10,18*,-15,11,.
CCN1CCN(c2cc3c(cc2F)c(=O)c(C(=O)O)cn3C2CC2)CC1,5,19,-84,.,-6,7
CCc1nnc(/N=C/c2c(C)[nH]n(-c3ccc(C)c(C)c3)c2=O)s1,.,.,.,.,-15,.
SMILES,Ecoli tolC,AP complement,MMP13 inh,Ecoli WT expand,HePTP inhibitor,Ec RNAP inh
CC(=O)Nc1ccc(NS(=O)(=O)c2cccc3c2C(=O)c2ccccc2C3=O)cc1,.,.,.,.,102*,.
NNc1ccc(/C=C/c2ccc(NN)cc2S(=O)(=O)O)c(S(=O)(=O)O)c1,.,.,.,.,94*,.
O=C(Nc1cccc(Br)c1)c1cc2ccccc2o1,100*,16,4,4,-11,-3
Cc1nn(-c2ccccc2)c2c1C(=O)N(Cc1ccccc1)C(=O)C(C)(C)C2,.,.,.,0,.,.
O=C(c1ccco1)N1CCN(c2nc(C3CC3)nc3sc4c(c23)CCCC4)CC1,77*,8,-9,-11,8,6
O=C1c2ccccc2C(=O)c2c1cccc2S(=O)(=O)Nc1ccc(Cl)cc1,.,.,.,.,-2,.
Cc1cccc(S(=O)(=O)Nc2nc3ccccc3nc2NCc2ccco2)c1,75*,10,-8,-3,13,8
C=C(C)COc1ccc(-c2[nH]ncc2Oc2ccccc2OCC)c(O)c1,100*,1,-5,9,4,5
CC/C(=C1/C(=O)N(c2nc3ccccc3s2)N=C1C(F)(F)F)N1CCOCC1,.,.,.,.,7,.
Cc1ccc(-c2ccc(/C=C3/SC(=S)NC3=O)o2)cc1Cl,.,.,.,.,8,.
CN(C)S(=O)(=O)N(Cc1ccc(Br)cc1)c1ccccc1,88*,19,4,8,3,-3
Cc1ccc(-n2c(N)c(C(N)=O)sc2=S)c(C)c1,10,-4,0,1,5,14
COc1ccc(N2CCN(CC(=O)Nc3nc4c(s3)CC(C)CC4)CC2)cc1 (stereo unspecified),100*,1,-12,-12,2,1
COC(=O)c1cccc(-n2nnnc2SCC(=O)Nc2nc3c(s2)CCCC3)c1,84*,-6,-5,-5,1,6
Clc1cccc(NCc2nnc(SCc3ccccc3)o2)c1,99*,-4,-3,7,4,5
S=C(NCc1cccnc1)NC12CC3CC(CC(C3)C1)C2,.,.,.,.,0,.

# From PubChem BioAssay
